# Laboratory results taken from ChEMBL document CHEMBL4513216, “Probing the Open Global Health Chemical Diversity Library for Multistage-Active Starting Points for Next-Generation Antimalarials” (ACS Infect Dis, 2020).
# Test: Toxicity liver stage against HepG2, at 10uM
# Format: cell-based
# Design: test concentration 10 uM, cell line HepG2-A16-CD81EGFP
# Settings: human, HepG2-A16-CD81EGFP cells; read-out: INHIBITION
# Summary of the method: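 Uninfected HepG2-A16-CD81EGFP cells, 3 × 10^3 per well, 1536-well, plated on prespotted compound at 10 μM final, parasite-free screening media added to match infected plates; puromycin 10 μM positive, DMSO 0.5% negative; run in parallel with 48 h PbLuc assay at 37 °C, 5% CO2; viability by CellTiter-Glo luminescence, normalized to controls.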
row,Structure (SMILES),cytotoxicity at 10 µM [%]
1,COc1cccc(NC(=O)Cn2c(=O)nc(N)c3cc(C)sc32)c1,-8.72
2,O=C(NCC1(CO)CC1)c1ccccc1Cl,5.47
3,O=C(NCC1(CO)CC1)c1ccccc1C(F)(F)F,4
4,CC(=O)NCCn1ccc(-c2ccccn2)n1,7.38
5,CC(=O)NCC(=O)N1CCC2(COCc3c(C)nc(N(C)C)nc32)C1 (configuration not stated),1.41
6,NC(=O)c1c(NC(=O)CCC(=O)O)sc2c1CCc1ccccc1-2,-1.99
7,CC(C)(C)n1ncc2c1NC(=O)CC2c1ccc(C(=O)O)cc1 (configuration not stated),2.08
8,COc1cc(OCC(=O)NCCc2ccccc2)cc(OC)c1OC,0.285
9,CC1CCN(C(=O)Cn2nc(Br)nc2Br)CC1,-1.8
10,COC(=O)CCc1c(C)nn(-c2nc(C)cc(=O)[nH]2)c1C,9.22
11,COc1cccc(S(=O)(=O)NC2CNC(=O)C2)c1 (configuration not stated),-21.7
12,O=c1ccc(-c2cccs2)nn1CN1CCN(Cc2ccccc2)CC1,-3.73
13,O=C(c1ccnnc1)N1C[C@H](Oc2cccnc2)[C@H]2OCCC[C@H]21,-14.7
14,Cc1ccn(-c2ccnc(N3CCC(N4CCCCC4)CC3)n2)n1,4.54
15,Cc1nc(C)c(C(=O)N2CCc3nnc(C4CCCCN4C)n3CC2)s1 (configuration not stated),0.642
16,O=S(=O)(c1ccccc1)N1CCOC(Cn2ccnc2)C1 (configuration not stated),7.77
17,O=C(c1cc(-c2cccnc2)[nH]n1)N1CCCC(Cc2ccccn2)C1 (configuration not stated),7.5
18,CC(C)n1nnc(CC(=O)NCC2(c3ccccc3F)CCCC2)n1,-0.325
19,COc1ccc2c(c1)NC(C1CCN(C(=O)C(C)C)CC1)NS2(=O)=O (configuration not stated),-4.66
20,Oc1nc(C2CCN(Cc3ccccn3)CC2)cc2ccccc12,11.8
21,Cc1nn(C)cc1NC(=O)CC1CCN(CCc2ccccc2)CC1,-4.92
22,NCc1cccc(-c2cccnc2C(=O)NCCCN2CCOCC2)c1,-8.77
23,c1cc(-c2cnc(NC3CC3)nc2[C@H]2CCCO2)ccn1,9.83

row,Structure (SMILES),cytotoxicity at 10 µM [%]
1,O=C(Cn1cccc2cc(-c3ccc(F)cc3)nc1-2)N1CCC(O)CC1,-7.74
2,Cc1cc(CN2CCN(Cc3ccc(C#N)cc3F)CC2)no1,1.71
3,NC(=O)CCOc1ccc(NC(=O)c2ccccc2OC(F)F)cc1,9.62
4,O=C(Cc1cccs1)NCCNc1nccc(C(F)(F)F)n1,10.9
5,CN1CCC(N(Cc2ccccc2)C(=O)c2nccn3ccnc23)CC1,3.52
6,CCN(Cc1ccncc1)C1CCN(c2ccccc2)C1=O (configuration not stated),-1.83
7,CN(C)C(=O)N1CCN(Cc2cnc(-c3ccsc3)s2)CC1,2.03
8,CC(Cn1cncn1)NC(=O)N1CC2(CCCC2)c2ccccc21 (configuration not stated),5.65
9,Cc1cccc(OCCCNC(=O)Cn2ccc(C)cc2=O)c1,-4.42
10,Cc1nc2ccccc2nc1CN1CCc2c(nc(C3CC3)n2C)C1,7.97
11,CN(C)C(=O)CCS(=O)(=O)Cc1ccn(-c2cccc(F)c2)n1,-5.71
12,CCCNC(=O)CN1CCC(NCc2c(C)nn(C)c2OC)CC1,-5.32
13,CC(C)OCCC(=O)N1CCN(CC(O)c2ccccc2)CC1 (configuration not stated),-8.09
14,O=C(COC1CCCC1)NCCc1noc(-c2ccccn2)n1,3.41
15,COCc1nccc(C2CCCN(Cc3ccccc3C#N)C2)n1 (configuration not stated),6.05
16,COc1ccnc(N2CCN(C(=O)c3csc(C)n3)CC2)n1,0.313
17,COc1ccc(OCCNc2cccc(C(=O)N3CCOCC3)c2)cc1,7.08
18,Cc1nn(C)c(Cl)c1C(=O)NCc1cccnc1N1CCOCC1,-132
19,Cc1nnc(NC(=O)CN2CCCC2c2noc(C3CC3)n2)s1 (configuration not stated),5.22
20,OC(CN(Cc1ccccc1)Cc1cccnc1)c1ccco1 (configuration not stated),-0.408
21,CC(C#N)CNS(=O)(=O)c1ccc(F)c(Br)c1 (configuration not stated),-1.69
22,Cc1nc(CN2CCCN(C(=O)c3ccn(C)c(=O)c3)CC2)cs1,-12.7
23,CN(C)C(=O)c1ccc(OC2CCCC2)cc1,-3.51

row,Structure (SMILES),cytotoxicity at 10 µM [%]
1,Cc1noc(C)c1CNc1ccc2nc(C3CC3)sc2c1,10.8
2,CC1CCCN(S(=O)(=O)N2CCOC3(CCCC3)C2)C1 (configuration not stated),-1.57
3,c1csc(SCC2CN=C(N3CCOCC3)S2)c1 (configuration not stated),10.3
4,CCC(NCc1ccccc1)c1ccccc1OCC(=O)NC (configuration not stated),16.2
5,CS(=O)(=O)Nc1cccc(C(=O)Nc2ccc3c(c2)C(=O)NC3)c1,5.91
6,O=C(CCc1nc(C2CC2)no1)c1ccccc1,-6.43
7,CN(C)C1(CNC(=O)C2CCCN2Cc2ccc(F)cc2)CCOCC1 (configuration not stated),3.25
8,N#Cc1cc(Cl)ccc1N1CCN(C(=O)C2CCC2)CC1,10.1
9,CCN(Cc1ccoc1)C(=O)C1CCN(C(=O)OC(C)(C)C)C1 (configuration not stated),-15.5
10,Cn1cc(C2CCCN2C(=O)Cn2ccc3ccc(Cl)cc32)cn1 (configuration not stated),8.81
11,O=S(=O)(Cc1ccccc1)NCc1nnc2n1CCC2,16.2
12,CC(C)(C)OC(=O)N1CSC[C@@H]1C(=O)NCc1ccncc1,1.17
13,NS(=O)(=O)c1cnc(NCC2(c3cccc(F)c3)CCOCC2)s1,-5.71
14,COCC(NC(=O)NCc1cccc(Cl)c1)c1ccco1 (configuration not stated),6.4
15,CCN1CC(C(=O)NC(C)(C)CC(C)(C)C)CC1=O (configuration not stated),-4.72
16,CN(C)CCCNC(=O)c1cc(Br)c2c(c1)OCCO2,13.3
17,CSCc1nc(C(C)(C)NC(=O)OC(C)(C)C)no1,-8.44
18,COCCn1cc(C(=O)N2CCCC2c2cc(C)no2)ccc1=O (configuration not stated),-17.7
19,Cc1cn(CC(=O)NC2CCN(S(C)(=O)=O)CC2)c2ccccc12,1.44
20,Cc1ccc(CNC(=O)Nc2cc(C(F)(F)F)c[nH]c2=O)cn1,-21.8
21,O=C1CCCCN1Cc1cccc(NC(=O)N2CCSCC2)c1,-9.99
22,Cc1cccc(N2CCN(CCNC(=O)c3ccnn3C)CC2)c1,10.4
23,COCC(=O)N1CCc2ccc(=O)n(CC3CC3)c2CC1,6.7

row,Structure (SMILES),cytotoxicity at 10 µM [%]
1,O=C(c1cccnc1)N1CCC2(CC1)CN(c1ccccn1)CCO2,-69.5
2,N#Cc1cccc(N2CC3(CCN(C(=O)c4ccnnc4)C3)CC2=O)c1 (configuration not stated),2.64
3,Cn1nc(CN2CCCCC2)c2c1CN(C(=O)c1ccoc1)C2,2.83
4,CCC[C@H]1CN(c2cncc(C(=O)N3CCCCC3)n2)C[C@@H]1N(C)C,-11.2
5,CC(C)(C)c1ccc(OCc2nc3c(c(=O)[nH]2)CCNC3)cc1,5.11
6,CC(C)CNS(=O)(=O)c1ccc(C(=O)N(C)CCc2cn[nH]c2)cc1,4.48
7,CC1=C(CCN2CCCC(O)C2)C(C)(C)CCC1 (configuration not stated),3.43
8,CN(C)C(=O)c1ccc2c(c1)N(C)C(CC(=O)NC(CO)CO)CO2 (configuration not stated),-4.36
9,CCC(C(=O)NC1CCCC1)n1ccc2ncccc2c1=O (configuration not stated),4.2
10,COCCN(C/C=C/c1ccccc1)Cc1nccs1,42.8
11,CCCc1ccc2oc(C(=O)N3CCN(CCOC)CC3)c(C)c2c1,-8.36
12,Cc1n[nH]c(C)c1CCN(C)C(=O)C(c1cccnc1)N1CCOCC1 (configuration not stated),-0.593
13,Cc1cc2c(cc1C(=O)N1CCC3(CC(=O)NC3=O)C1)OCCO2 (configuration not stated),7.15
14,CCn1nc(C)c(CCNC(=O)c2coc(CN3CCOCC3)c2)c1C,-0.386
15,CCn1c(CN(C)C)nnc1C1CCN(c2ccnc(C)c2)CC1,14.9
16,Cc1cc(N2CCCN(C(=O)Cc3csc(C)n3)CC2)ccn1,-12
17,Cn1ncc2c(NCCC34CCCN3CCC4)nc(C3CCCC3)nc21,-12.9
18,NC(=O)C1CCN(c2nc3nccc(-c4ccccc4)c3c(=O)[nH]2)CC1,-9
19,COc1ccccc1CN(C)C(=O)NCc1c(C)cc(C)[nH]c1=O,-4.98
20,Cc1nn(C)c(Cl)c1C1CCCN1Cc1nc(-c2ccco2)no1 (configuration not stated),-11.8
21,CC(C)c1nc(C2CCCN2CCS(=O)(=O)c2ccccc2)no1 (configuration not stated),-5.28
22,CCN(CC)c1ccc(C(=O)N2CCCC(n3cncn3)C2)cn1 (configuration not stated),-4.78
23,COc1ccc(CNC(=O)CCSCc2csc(C)n2)cn1,-21.4

row,Structure (SMILES),cytotoxicity at 10 µM [%]
1,OC(CN1CCC(c2ccn[nH]2)CC1)c1ccc(F)cc1 (configuration not stated),-28.9
2,Cc1nc(CN2CCC(c3ccnn3CCO)CC2)oc1C,-15.9
3,CC(O)CN1CCN(C(=O)c2ccn(-c3ccccc3Cl)n2)CC1 (configuration not stated),-11.6
4,CCOc1cc(/C=C/c2ncc(C(=O)O)s2)cc(Br)c1O,-4.49
5,c1ncn(CC2CCCN(Cc3csc(-c4ccsc4)n3)C2)n1 (configuration not stated),-9.86
6,Cc1noc(C)c1CN1CCCC(c2noc(C3CC3)n2)C1 (configuration not stated),-12.8
7,CC(NC(=O)CCCOc1ccc(F)cc1)c1nnc2n1CCC2 (configuration not stated),-16.1
8,CCOC(=O)C1CCN(Cc2csc(C(C)(C)C)n2)CC1,-4.46
9,Cc1nc(C)n(CC2CCCN2Cc2cn(-c3ccccc3)nn2)n1 (configuration not stated),3.87
10,CCN(CC)C1CCN(C(=O)NCc2nncn2CC)CC1,2.72
11,Cc1c(CN2CCc3nc4sccc4c(=O)n3CC2)cnn1C,-2.75
12,O=C(Nc1cccnc1)[C@H]1C[C@@H]2CCN(c3nncs3)C[C@H]2O1,-13.3
13,CCN1CCC2(CCN(c3ncccn3)CC2)C1=O,1.26
14,CN1CCOCC12CCN(Cc1ccoc1)CC2,2.93
15,NC(=O)N1CCC2(CCN(Cc3cccc(F)c3)CC2)CC1,-10.1
16,O=S(=O)(c1cccc(F)c1)N1CC[C@H]2[C@H]1CCN2c1ncccn1,-4.35
17,Cn1cccc1C(=O)NCc1cnc2n1CCN(CC1CC1)C2,11.8
18,CC(C)N1CCC2(CC1)CC(NS(C)(=O)=O)c1ccccc1O2 (configuration not stated),7.16
19,c1cnc(N2Cc3nccn3CC(COc3cccnc3)C2)nc1 (configuration not stated),10.7
20,COCc1cncc2c1CCN(Cc1ccccn1)C2,-10.2
